Columns and labels:
[1] = Cytotoxicity against human HeLa67 cell after 3 days by XTT assay; type: cell-based; settings: HeLa67 cells
How it was run: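 HeLa67 cells treated in parallel with the antiviral assay. Viability read by XTT three days after compound addition. Values are means of two or more experiments unless noted otherwise.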

[2] = tested on: Human immunodeficiency virus 1; test: Antiviral activity against HIV1 infected human HeLa67 cells coexpressing JRFL-LUCENV after 3 days by luciferase reporter assay; type: functional, organism-based; settings: Human immunodeficiency virus 1, HeLa67, 72 h
How it was run: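 JRFL-Luc ΔEnv pseudotyped virus, titered by serial dilution on HeLa67 cells (CD4+/CCR5+). Fourfold serial dilutions of compound added to infected cells at the time of infection. Luciferase activity read after three days and compared with no-compound controls to derive EC50. Values are means of two or more experiments.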

| EC50 [2] | SMILES | CC50 at 72 h [1] |
| --- | --- | --- |
| – | O=C(C(=O)N1CCN(C(=O)c2ccccc2)CC1)c1c[nH]c2cccc(F)c12 | > 300 µM |
| 6.7 µM | O=C(C(=O)N1CCN(C(=O)c2c(F)cccc2F)CC1)c1c[nH]c2ccccc12 | > 300 µM |
| 0.0054 µM | O=C(C(=O)N1CCN(C(=O)c2ccco2)CC1)c1c[nH]c2cccc(F)c12 | > 300 µM |
| 14.5 µM | O=C(C(=O)N1CCN(C(=O)c2ccc(Cl)c(Cl)c2)CC1)c1c[nH]c2ccccc12 | 123 µM |
| 3.5 µM | O=C(C(=O)N1CCN(C(=O)c2cccc(Cl)c2F)CC1)c1c[nH]c2ccccc12 | > 300 µM |
| > 100 µM | O=C(C(=O)N1CCN(C(=O)Cc2ccccc2)CC1)c1c[nH]c2ccccc12 | > 300 µM |
| 30 µM | O=C(C(=O)N1CCN(C(=O)c2ccc(Br)cc2)CC1)c1c[nH]c2ccccc12 | > 240 µM |
| 0.0014 µM | O=C(C(=O)N1CCN(C(=O)c2occc2Br)CC1)c1c[nH]c2cccc(F)c12 | 236 µM |
| 1.23 µM | O=C(C(=O)N1CCN(C(=O)c2c[nH]cn2)CC1)c1c[nH]c2cccc(F)c12 | > 300 µM |
| 10.5 µM | O=C(C(=O)N1CCN(C(=O)c2ccccc2Br)CC1)c1c[nH]c2ccccc12 | > 300 µM |
| 2.49 µM | O=C(C(=O)N1CCN(C(=O)c2ccc(O)cc2)CC1)c1c[nH]c2ccccc12 | 136 µM |
| 0.0032 µM | O=C(C(=O)N1CCN(C(=O)c2sccc2Br)CC1)c1c[nH]c2cccc(F)c12 | 69.7 µM |
| 36.5 µM | O=C(C(=O)N1CCN(C(=O)c2cc(F)c(F)cc2F)CC1)c1c[nH]c2ccccc12 | > 300 µM |
| 35 µM | O=C(C(=O)N1CCN(C(=O)c2ccccc2Cl)CC1)c1c[nH]c2ccccc12 | > 300 µM |
| 8.91 µM | O=C(C(=O)N1CCN(C(=O)c2ccc(F)cc2)CC1)c1c[nH]c2ccccc12 | 280 µM |
| 55 µM | O=C(C(=O)N1CCN(C(=O)c2cc(F)c(F)c(F)c2)CC1)c1c[nH]c2ccccc12 | > 300 µM |
| 3.5 µM | O=C(C(=O)N1CCN(C(=O)C2CCCCC2)CC1)c1c[nH]c2ccccc12 | > 300 µM |
| > 10 µM | COc1ccccc1C(=O)N1CCN(C(=O)C(=O)c2c[nH]c3ccccc23)CC1 | > 300 µM |
| 8.38 µM | Cc1ccc(C(=O)N2CCN(C(=O)C(=O)c3c[nH]c4ccccc34)CC2)cc1 | > 99 µM |
| 0.0087 µM | O=C(C(=O)N1CCN(C(=O)c2cscn2)CC1)c1c[nH]c2cccc(F)c12 | > 250 µM |

| EC50 [2] | SMILES | CC50 at 72 h [1] |
| --- | --- | --- |
| 86.5 µM | Cc1ccncc1C(=O)N1CCN(C(=O)C(=O)c2c[nH]c3ccccc23)CC1 | > 300 µM |
| 0.0045 µM | O=C(C(=O)N1CCN(C(=O)c2ccccn2)CC1)c1c[nH]c2cccc(F)c12 | > 300 µM |
| 0.0004 µM | O=C(C(=O)N1CCN(C(=O)c2ccsc2)CC1)c1c[nH]c2cccc(F)c12 | > 300 µM |
| 0.154 µM | O=C(C(=O)N1CCN(C(=O)c2cccnc2)CC1)c1c[nH]c2cccc(F)c12 | > 300 µM |
| 3.65 µM | O=C(C(=O)N1CCN(C(=O)c2ccccc2O)CC1)c1c[nH]c2ccccc12 | 194 µM |
| 8.3 µM | O=C(C(=O)N1CCN(C(=O)c2ccc(F)c(F)c2)CC1)c1c[nH]c2ccccc12 | > 300 µM |
| 0.156 µM | O=C(C(=O)N1CCN(C(=O)c2ccno2)CC1)c1c[nH]c2cccc(F)c12 | > 300 µM |
| 1.55 µM | O=C(C(=O)N1CCN(C(=O)c2ccccn2)CC1)c1c[nH]c2ccccc12 | > 300 µM |
| 0.0007 µM | O=C(C(=O)N1CCN(C(=O)c2cccs2)CC1)c1c[nH]c2cccc(F)c12 | > 300 µM |
| 6.7 µM | O=C(C(=O)N1CCN(C(=O)c2cccc(Br)c2)CC1)c1c[nH]c2ccccc12 | 76 µM |
| > 56 µM | COc1cccc(C(=O)N2CCN(C(=O)C(=O)c3c[nH]c4ccccc34)CC2)c1 | > 300 µM |
| > 54 µM | O=C(C(=O)N1CCN(C(=O)c2c(F)cc(F)cc2F)CC1)c1c[nH]c2ccccc12 | > 300 µM |
| > 50 µM | O=C(C(=O)N1CCN(C(=O)Cc2ccccc2)CC1)c1c[nH]c2cccc(F)c12 | > 300 µM |
| 18 µM | O=C(C(=O)N1CCN(C(=O)c2cccc(Cl)c2Cl)CC1)c1c[nH]c2ccccc12 | 235 µM |
| > 100 µM | O=C(C(=O)N1CCN(C(=O)CC2CCCCC2)CC1)c1c[nH]c2ccccc12 | 158 µM |
| > 0.5 µM | CN(C)c1ccccc1C(=O)N1CCN(C(=O)C(=O)c2c[nH]c3ccccc23)CC1 | 89 µM |
| 37 µM | O=C(C(=O)N1CCN(C(=O)c2ccc(Cl)cc2Cl)CC1)c1c[nH]c2ccccc12 | 111 µM |
| 0.0173 µM | Cc1ccsc1C(=O)N1CCN(C(=O)C(=O)c2c[nH]c3cccc(F)c23)CC1 | 260 µM |
| 30.2 µM | COc1ccc(C(=O)N2CCN(C(=O)C(=O)c3c[nH]c4ccccc34)CC2)cc1 | 129 µM |
| 2.76 µM | O=C(C(=O)N1CCN(C(=O)c2cccc(F)c2)CC1)c1c[nH]c2ccccc12 | 200 µM |

| EC50 [2] | SMILES | CC50 at 72 h [1] |
| --- | --- | --- |
| > 100 µM | O=C(C(=O)N1CCN(C(=O)c2cccc3ccccc23)CC1)c1c[nH]c2ccccc12 | > 300 µM |
| 17.5 µM | O=C(C(=O)N1CCN(C(=O)c2cccc(Cl)c2)CC1)c1c[nH]c2ccccc12 | 117 µM |
| 0.391 µM | O=C(C(=O)N1CCN(C(=O)c2ccccc2F)CC1)c1c[nH]c2ccccc12 | 101 µM |
| 0.0237 µM | O=C(C(=O)N1CCN(C(=O)c2ccncc2)CC1)c1c[nH]c2cccc(F)c12 | > 205 µM |
| > 100 µM | CN(C)c1ccc(C(=O)N2CCN(C(=O)C(=O)c3c[nH]c4ccccc34)CC2)cc1 | > 300 µM |
| 0.007 µM | N#Cc1ccoc1C(=O)N1CCN(C(=O)C(=O)c2c[nH]c3cccc(F)c23)CC1 | 187 µM |
| 0.0119 µM | O=C(C(=O)N1CCN(C(=O)c2sccc2Cl)CC1)c1c[nH]c2cccc(F)c12 | 50.5 µM |
| 65.8 µM | O=C(C(=O)N1CCN(C(=O)c2ccc(Cl)cc2)CC1)c1c[nH]c2ccccc12 | 92 µM |
| > 0.5 µM | CN(C)c1cccc(C(=O)N2CCN(C(=O)C(=O)c3c[nH]c4ccccc34)CC2)c1 | 230 µM |
| 9 µM | CC(C)(C)c1ccc(C(=O)N2CCN(C(=O)C(=O)c3c[nH]c4ccccc34)CC2)cc1 | 31 µM |
| 0.0204 µM | O=C(C(=O)N1CCN(C(=O)c2ccoc2)CC1)c1c[nH]c2cccc(F)c12 | > 300 µM |
| 0.0031 µM | O=C(C(=O)N1CCN(C(=O)c2occc2Cl)CC1)c1c[nH]c2cccc(F)c12 | 250 µM |
| 0.0718 µM | O=C(C(=O)N1CCN(C(=O)c2cc[nH]n2)CC1)c1c[nH]c2cccc(F)c12 | > 300 µM |
| 0.0228 µM | Cc1nc(C(=O)N2CCN(C(=O)C(=O)c3c[nH]c4cccc(F)c34)CC2)cs1 | > 300 µM |
| > 100 µM | O=C(C(=O)N1CCN(C(=O)c2cc(F)c(F)c(F)c2F)CC1)c1c[nH]c2ccccc12 | > 300 µM |
| 6 µM | O=C(C(=O)N1CCN(C(=O)c2ccc(F)cc2F)CC1)c1c[nH]c2ccccc12 | > 300 µM |
| 82 µM | CCCc1ccc(C(=O)N2CCN(C(=O)C(=O)c3c[nH]c4ccccc34)CC2)cc1 | 48 µM |
| 4.2 µM | O=C(C(=O)N1CCN(C(=O)c2cccnc2)CC1)c1c[nH]c2ccccc12 | > 300 µM |
